According to the EternaBench riboswitch data:

System: MS2 coat protein
Assay: apparent Kd, MS2 coat protein; higher = weaker binding; RNA-MaP array; FMN 200 µM where present
In short: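 Stalled E. coli RNA polymerase produced the designs on Illumina sequencing-chip clusters. SNAP-549-labelled MS2 coat protein was added from 0.7 or 1.5 nM, doubling to 3 µM, without and then with constant ligand, in 100 mM Tris-HCl pH 7.5, 80 mM KCl, 4 mM MgCl2, BSA, DTT, yeast tRNA and Tween-20. The apparent Kd is the median of filtered per-cluster fits of green signal normalised to red-channel RNA signal and control-cluster median Fmax.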

[1] = designed as: ON switch for flavin mononucleotide, no ligand
[2] = ligand present: flavin mononucleotide, designed as: ON switch for flavin mononucleotide
[3] = designed as: OFF switch for flavin mononucleotide, no ligand
[4] = ligand present: flavin mononucleotide, designed as: OFF switch for flavin mononucleotide

| Sequence | apparent Kd [1] | apparent Kd [2] | apparent Kd [3] | apparent Kd [4] |
| --- | --- | --- | --- | --- |
| UAUAAAAUAGGAUGACAUGAGGAUCACCCAUGUUGCGCGAGGAGAAGGCCCAUUCGGCAACUAUGGGAGGAUAUCCAUCGCCUG | 66.5 nM | 24.1 nM | – | – |
| UAUAACCGAGGAUAUACAUGAGGAUCACCCAUGUAAUGUAGUAUAAUGUAUGUAAAAUGUAGAAGGUGGGAUGU | – | – | 54.4 nM | 47 nM |
| UAUAUAAUUAAGAGCUGGAAUAAAACAUGAGGAUCACCCAUGUAGGAUAUCAGCACGAUAAGUGCUGAGAAGGACAACCAGCUC | – | – | 15.8 nM | 16.9 nM |
| UAUAUACAUGAGGAUCACCCAUGUAAGGAUAUGCUUUAUUAUUAUUAUUAUUAUUAUUGCAGAAGGUACAAUAU | – | – | 32 nM | 29.8 nM |
| UAUAUAUAAUAUAUUAACAUGAGGAUCACCCAUGUCGCUAGACAGGAUAUAUUUAAUUUUUUUAAGUAGAAGGGUCAUAUAAUU | 68.3 nM | 80.9 nM | – | – |
| UAUAUAUAGGCAGGAUAUACAUGAAUAUAUAUGAUGUAGUAUGAUGUAACAUGAGGAUCACCCAUGUAGAAGGGCCAAUAUAUA | – | – | 48 nM | 152 nM |
| UAUAUAUAGUAAGGAUAUGUAAUUAUUUUAUACACAGAAGGUACUGACAUGAGGAUCACCCAUGUUUUAGUGUGGGCAUGUAGA | – | – | 55.3 nM | 86.5 nM |
| UAUAUAUAGUAAGGAUAUGUAUUAAUUUUAUAAACAGAAGGUACUGACAUGAGGAUCACCCAUGUUUUAGUGUGGGCAUGUAGA | – | – | 102 nM | 169 nM |
| UAUAUAUAGUAAGGAUAUGUAUUAUUUUUAUAAACAGAAGGUACUGACAUGAGGAUCACCCAUGUUUUAGUGUGGGCAUGUAGA | – | – | 49.1 nM | 70.4 nM |
| UAUAUGUCAGGAUAUUAGUUGUGGACGAAUUUCACUUCUGCUGAGAAGGGACAUGAGGAUCACCCAUGUUCCUC | – | – | 15.4 nM | 16 nM |
| UAUGGUUAAGUCAGGAUAUACGUGCAGUUUUCUGAGUAGAAGGGACAUGAGGAUCACCCAUGUAUGGUAGUGUU | – | – | 72.2 nM | 73.6 nM |
| UAUGGUUAAGUCAGGAUAUACUAAUAGAAAUCUGUGUAGAAGGGACAUGAGGAUCACCCAUGUAUGGUAGUGUU | – | – | 68.7 nM | 75.1 nM |
| UAUUAAUGCAAGGAUAUGCUAUUAAUUUAUUUUGCAGAAGGUGCAACAUGAGGAUCACCCAUGUUGGAGGGUAU | – | – | 22 nM | 34.3 nM |
| UAUUACCUAGGAUAUACAUGAGGAUCACCCAUGUCACGGGUCAACUUGUCCUACGCGUGUAGAAGGAGGGACCC | – | – | 21 nM | 21.4 nM |
| UAUUACCUAGGAUAUACAUGAGGAUCACCCAUGUCACGGGUCAACUUGUCCUAUGCGUGUAGAAGGAGGGACCC | – | – | 19.8 nM | 21.3 nM |
| UAUUCACAUGAGGAUCACCCAUGUAGAAGGCCGAGCCUGGCCACGGUUACACGCCGUGGAGAGCCGGAGGAUAUACAGCUGGUG | – | – | 111 nM | 30.9 nM |
| UAUUUAUAGCAAGGAUAUGAUUAUUAUUAUUUAUCAGAAGGUGCACAUGAGGAUCACCCAUGUUUUAUAUAUAAUAAUUUAAUU | – | – | 113 nM | 30.6 nM |
| UAUUUGCAAGGAUAUGAUUUAAGUAACAUGAGGAUCACCCAUGUUUAUCCGUUGUUAUGUUCAGAAGGUGCGUGAU | – | – | 50.8 nM | 72.4 nM |
| UAUUUGUGAGGAUAUGAGUCGUAGAACAAUAGUACUACGUCUCAGAAGGCACAUGAGGAUCACCCAUGUACCUC | – | – | 17.9 nM | 122 nM |
| UCAACUCCCGUCAGGAUAUGUUGCUCUAGGGAGCAGUAGAAGGGACAUGAGGAUCACCCAUGUUAUCCGUGUAU | – | – | 17.2 nM | 20.6 nM |
| UCACAGGGAGGAUAUACAUGAGGAUCACCCAUGUGAAUCUUCGACCUGCAGGUACUUUGUAGAAGGCCCAGUGG | – | – | 107 nM | 123 nM |
| UCACGGAGCCUAGGAUAUACAUGAGGAUCACCCAUGUAUUAACGUUAGUGCUGGACUGAUUUGCUGUAGAAGGAGGUCACCGAA | – | – | 20.9 nM | 43.1 nM |
| UCAGGCUUCGAGAAGGACAUGAGGAUCACCCAUGUGCGUGUGAAGCAGCCGUGAGGCUGCAUCAUGUAGGAUAUCGGAGUCUGA | – | – | 75.6 nM | 459 nM |
| UCAGGUCGGGAAGGAUAUCGGCCGCGAAGAGCUCGAGAAGGUCCCGACAUGAGGAUCACCCAUGUUGAAGGGUCCUAACGUGCC | – | – | 158 nM | 93.4 nM |
| UCAGUAGAGUCAGGAUAUACGAAAGGCGAUCCAUACAUGAGGAUCACCCAUGUAGAAGGGACUCUACUGUAAGUCGGAAACGAC | – | – | 309 nM | 21.9 nM |
| UCAUAAAUUCGAGGAUAUCGGUGAUAAAGAAGACGAGAAGGCGAUUAGAGAGAGAUGUUUAUAGACAUGAGGAUCACCCAUGUU | 30 nM | 24.8 nM | – | – |
| UCAUCAGCGGGCGGAUCGGUUGGACAUGAGGAUCACCCAUGUAGAAGGACCGGUGGAUUCCGGCGGUAGGAUAUACAUUUGGUG | – | – | 12.9 nM | 27.4 nM |
| UCAUGACAUGAGGAUCACCCAUGUCAGGAUAUCUACAGAACCUCAUGUAAAAAACUGUAGAGAAGGGAUAUGAA | – | – | 22 nM | 25 nM |

| Sequence | apparent Kd [1] | apparent Kd [2] | apparent Kd [3] | apparent Kd [4] |
| --- | --- | --- | --- | --- |
| UCAUGAUGGAAGAAGGGAGUCGUGCAUAACAACUCAGGAUAUUUCACAUGAGGAUCACCCAUGUCGAAGUAACAAUGUUGAUUA | – | – | 15.9 nM | 28 nM |
| UCAUGAUGGAAGAAGGGAGUCGUGCAUGACAACUCAGGAUAUUUCACAUGAGGAUCACCCAUGUCGAAGUAACAAUGUUGAUCA | – | – | 16.2 nM | 56.6 nM |
| UCAUGUAUGUAGGAUAUCGAUGUCCUUGGACAUCGAGAAGGACGUACAUGAGGAUCACCCAUGUAACUUGCAUG | – | – | 25.4 nM | 16.8 nM |
| UCAUGUUUAGAGGAUAUGAUUACUCUAGAGUGAUCAGAAGGCUAGACAUGAGGAUCACCCAUGUCAGAACAUGU | – | – | 34.4 nM | 24.8 nM |
| UCAUUAUAAAUCCAUCAUAACUACAUGAGGAUCACCCAUGUGCAGGAUAUCGAUUAUUUUACUAACGAGAAGGGCAAAUACAGA | – | – | 37.5 nM | 72.4 nM |
| UCAUUAUAAAUCCAUCAUAACUACAUGAGGAUCACCCAUGUGCAGGAUAUCGAUUAUUUUACUAACGAGAAGGGCAUUUACAGA | – | – | 51.1 nM | 181 nM |
| UCAUUGGUUGUGAGGAUAUCGGUGUGAUGGAUUGUCGAGAAGGCACAUGAGGAUCACCCAUGUUUGUUUGGGCU | – | – | 577 nM | 449 nM |
| UCAUUUUUACAAGGAUAUCAAUAUAAUAUAAUAGCUACAUGAGGAUCACCCAUGUUUUAGCGUGGUGAGAAGGUGUAUUGUCGG | 89.5 nM | 63 nM | – | – |
| UCCACUGCUGAGAAGGGAUACGUCUGGCUCGCAUCAGGAUAUCGAUACAGUGCAGCAUGAGGACAUGAGGAUCACCCAUGUGUG | 104 nM | 68.8 nM | – | – |
| UCCACUGCUGAGAAGGGAUACGUGUGGUUCGCAUCAGGAUAUCGAUACAGUGCAGCAUGAGGACAUGAGGAUCACCCAUGUAUC | 43 nM | 16.5 nM | – | – |
| UCCACUGCUGAGAAGGGAUCCGUGUGGUUCGAAUCAGGAUAUCGAUACAGUGCAGCAUGAGGACAUGAGGAUCACCCAUGUAUC | 13.2 nM | 11.3 nM | – | – |
| UCCCGGGUGCAGAAGGGAUAGGCCUAUUUUCGUGGUAUCCAAACCUUACAUGAGGAUCACCCAUGUCAGGAUAUGCCCACGGGA | – | – | 4.47 nM | 4.96 nM |
| UCCCGUGUGGAAGGAUAUAGGACGAGGUGGGACAUGAGGAUCACCCAUGUGCUAGAAGGUCCGCAGCCGAUUGGCUUUUACGUG | – | – | 9.2 nM | 28.1 nM |
| UCCGAGUGAGGAUAUUGGAGUUGGUGCACUGCACAUAGGGUUAAGAAGGCACAUGAGGAUCACCCAUGUUACGU | – | – | 41.3 nM | 40.9 nM |
| UCCUAACAUGAGGAUCACCCAUGUGAGGAUAUGAUACUAUGUACUUCGGUACAUAGUAUCAGAAGGCACAUCCU | – | – | 19.1 nM | 26 nM |
| UCCUACAUGGGAGGAUAUGGGACAUGAGGAUCACCCAUGUGAAAAUUAAAUAUGCCGAGAGGCAACUAGAAGGCCCAUGUAGGU | 35.8 nM | 19.2 nM | – | – |
| UCCUAGCUAGGAUAUACCCAGGGUUUGUUCUCUAACAAAACACAUGAGGAUCACCCAUGUAGAAGGAGCCGGGA | – | – | 76.9 nM | 70.8 nM |
| UCCUCUUUGAAGAAGGCGUGGUUAUGCUAGCCGCGAGGAUAUUCACAUGAGGAUCACCCAUGUGGAUUUCAGUCCGCUCAAAAC | – | – | 10.2 nM | 22.9 nM |
| UCCUGGCGAGGAUAUACAAAGUUUUUUACGUUUUGUUACGAACAUGAGGAUCACCCAUGUAGAAGGUGCUACUG | – | – | 78 nM | 67.3 nM |
| UCCUUCUGUUGAGGAUAUGUAAGACAGCAGCUGCUAUGGCGGCACGCUGAUACAGAAGGCAACAUGAGGAUCACCCAUGUUCAA | – | – | 20.4 nM | 73 nM |
| UCCUUGGUACAGAAGGACCGAGCUCCGUAGCAGGUAGGAUAUGUACAUGAGGAUCACCCAUGUCAGCGGUAAUUGCCAGUAUAC | – | – | 54.6 nM | 27.7 nM |
| UCCUUGUAAGGAUAUCGACGGCUACUCAAUUAAGCCGAUGCUGAGAAGGUACAUGAGGAUCACCCAUGUCUGGU | – | – | 52.1 nM | 275 nM |
| UCGAAACAGACAGGAUAUGCAGGGAGGUGCCGGUACAUGAGGAUCACCCAUGUAGAAGGGUCUCGAGUUGAACUUCAGUCAAAG | – | – | 9.61 nM | 19.5 nM |
| UCGAGCAGGGAAUGGACGCUGAAGUAGGAUAUCCGCGUGGCCGUCCACAUGAGGAUCACCCAUGUGGAGAAGGGCUACAGCGAA | – | – | 5.5 nM | 5.63 nM |
| UCGAUGCUAGGAUAUACUUAUAAAACUACUGUAGAGUCUUCACAUGAGGAUCACCCAUGUAGAAGGAGCAUCUA | – | – | 20 nM | 16 nM |
| UCGCUGCGAGGAUAUACGUUUGCGCGUUUUCGUUUGCGCGUACAUGAGGAUCACCCAUGUAGAAGGCGCGCUGC | – | – | 15.4 nM | 15.5 nM |
| UCGGCGCGAGGAUAUGCGGCUGGUGCUUCGGGCCCUGGCGUACAUGAGGAUCACCCAUGUAGAAGGCGCGCCGC | – | – | 11.7 nM | 14.7 nM |
